From PubChem BioAssay
SF-1 act – SF-1 (human) activation. CHO-K1 Gal4-SF-1 LBD luciferase reporter; % increase over DMSO SF-1-specific signal. activation, % at 10 µM. actives 1.9% (n = 65,000). Q13285;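 active = activation above the mean activation of all tested compounds plus 3 SD, cut at about 50% in these data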
Target sequence (Q13285 whole entry, looked up, the tested form may be a part): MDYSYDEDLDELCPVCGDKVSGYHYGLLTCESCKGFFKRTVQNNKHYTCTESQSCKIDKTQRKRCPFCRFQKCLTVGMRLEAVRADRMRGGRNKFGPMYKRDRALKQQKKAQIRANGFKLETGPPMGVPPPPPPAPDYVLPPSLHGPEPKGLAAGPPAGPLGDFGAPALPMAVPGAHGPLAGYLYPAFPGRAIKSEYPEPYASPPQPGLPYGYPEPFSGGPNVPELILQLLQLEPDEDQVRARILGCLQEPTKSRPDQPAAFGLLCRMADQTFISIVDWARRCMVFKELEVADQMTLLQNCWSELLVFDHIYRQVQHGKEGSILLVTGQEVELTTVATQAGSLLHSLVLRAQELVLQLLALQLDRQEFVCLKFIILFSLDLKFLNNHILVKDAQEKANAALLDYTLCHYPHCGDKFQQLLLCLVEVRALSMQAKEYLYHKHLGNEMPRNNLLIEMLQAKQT
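Material: CHO-K1 cells with Gal4–hSF-1 LBD chimera plus Gal4-driven luciferase / Input: 4,000 CHO-K1 cells per well / Incubation: compound exposure 20 h at 37 °C / Signal: luminescence read 15 min after SteadyLite luciferase reagent, after room-temperature equilibration / Read-out: percent activation versus DMSO / Benchmarks: DMSO negative control and −SF1 background wells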
RORA act – activates the human nuclear receptor RORA; P35398; CHO-K1 Gal4-RORA LBD luciferase reporter, luminescence; percent increase over mock-subtracted basal signal; activation, % at 10 µM; actives 1.5% (n = 65,000);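 active = activation above the mean of all tested compounds plus 3 SD, cut at about 49% in these data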
Jurkat viability – cytotoxic compounds reducing Jurkat cell viability | Jurkat E6.1 viability, ATP luminescence, 48 h | actives 1.2% (n = 56,000) | inhibition, % at 4 µM;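 active = inhibition above the mean inhibition of all tested compounds plus 3 SD, cut at about 28% in these data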
MT1-MMP txn act – activates MT1-MMP transcription | HT1080 MT1-MMP promoter luciferase reporter, luminescence, overnight; stronger effect = higher value | activation factor at 10 µM | actives 0.16% (n = 86,000) | AID 750;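 active = activation factor of at least 2 for MT1-MMP transcription at 10 µM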
HEK293 NFkB inh – lowers PMA/ionomycin-induced NF-kB signal in HEK293 cells; HEK-293 NF-kB luciferase reporter, luminescence; inhibition, % at 3 µM; AID 465; actives 0.21% (n = 62,000);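 active = inhibition above the mean of all tested compounds plus 3 SD, cut at about 40% in these data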
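Material: HEK-293 cells with stable firefly luciferase reporter driven by four HIV NF-kB elements / Also added: PMA plus ionomycin mix as NF-kB-activating stimulus / Compound dosing: 3 µM once, 0.30% DMSO / Times: 1 h pretreatment, 16 h stimulation, 37 °C / Signal: luminescence / Evaluation: per-plate % inhibition versus controls / Benchmarks: DMSO and 10 µM reference inhibitor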
Of the large screens only hits and unclear results are named; the others gave an inactive call. Most compounds without a hit are left out; they make up all but 2.8% or so of the library.

O=c1ccccn1Cc1ccccc1F	none
COC(=O)c1cccc(NC(=O)C(C)N2C(=O)c3ccccc3C2=O)c1 (centres undefined)	none
CCCOc1ccc(S(=O)(=O)n2cc(Br)c(=O)[nH]c2=O)cc1	RORA act 50
O=C(NCc1ccccc1)c1noc2c1CCCCC2	SF-1 act 52.5
Cc1sc(NC(=O)c2ccc(Br)s2)c(C(N)=O)c1C	none (no result: SF-1 act, RORA act, Jurkat viability, HEK293 NFkB inh)
O=C1Cc2ccccc2N1c1c(Cl)cccc1Cl	MT1-MMP txn act 2.2 (no result: SF-1 act, RORA act, Jurkat viability, HEK293 NFkB inh)
O=C(COc1ccccc1)Nc1ccccc1N1CCN(c2ccc(F)cc2)CC1	none
Cc1nn(-c2ccccc2)c(Cl)c1C(=O)Nc1nnc(C2CCCCC2)s1	none (no result: SF-1 act, RORA act, Jurkat viability, HEK293 NFkB inh)
CCN(CC)c1ccc(C(=O)Nc2cccc(F)c2)cc1	SF-1 act 54
Cc1nn(Cc2ccccc2)c(C)c1C(=O)Nc1ccc(N2CCOCC2)cc1	none
Cc1cc(S(=O)(=O)N2CCCCCC2)c(Cl)cc1Cl	none (no result: SF-1 act, RORA act, Jurkat viability, HEK293 NFkB inh)
O=C1OC(c2ccccc2)=C/C1=C/N1CCCCC1	RORA act 71
C/C=C/CSc1nc2c(c(=O)[nH]c(=O)n2C)n1C(C)C	none
CC(C)CNS(=O)(=O)c1ccc(C(=O)Nc2ccc3c(c2)OCCO3)cc1	RORA act 73.2
C=CCSc1n[nH]c(-c2ccc(OCCC)cc2)n1	SF-1 act 54.9, RORA act 62.1
COc1ccc(C(=O)Nc2cc(C)on2)cc1	RORA act 76.7
COc1ccc(CC(=O)Nc2cccc(-c3nnc(-c4cccc(C)c4)o3)c2)cc1OC	Jurkat viability 42.8
Cc1cc2nn(-c3ccccc3)nc2cc1NC(=O)c1cccs1	RORA act 95
Cc1ccccc1-c1nnc(SCc2ccccc2F)o1	SF-1 act 90.5, RORA act 75.2
CC(C)OCCCNC(=O)c1ccc(NS(C)(=O)=O)cc1	none
CN(c1ccccc1)c1nc2ccsc2c(=O)s1	SF-1 act 50.2 (no result: Jurkat viability)
Cn1cc(/C(Cc2ccccc2)=N\O)c2ccccc21	Jurkat viability 59
CNC(=O)[C@H](C)/C=C(\I)C(NC(=O)OCc1ccccc1)c1ccc(C(=O)OC)cc1 (some centres undefined)	none (no result: SF-1 act, RORA act, Jurkat viability, HEK293 NFkB inh)
O=C(Nc1ccc2c(c1)CCC2)C1CCN(c2c3c(nc4ncnn24)CCC3)CC1	Jurkat viability 44
CCOC(=O)N1CCC(NC(=O)c2ccc3c(c2)sc2nc(-c4cccc(OC)c4)cn23)CC1	Jurkat viability 35
CCOC(=O)c1ccccc1NC(=O)c1cc2sccc2n1C	none
Cc1nc(-c2ccccc2)cc(N2CCCC2)n1	none
Cc1nn(-c2ccccc2)c2sc(C(=O)N3CCOCC3)cc12	SF-1 act 94, RORA act 58
Nc1nc2ccc(C(=O)Nc3ccccc3)cc2s1	SF-1 act 90.3, RORA act 61.7
CC(C)N1CC(O)=C(c2nc3ccccc3[nH]2)C1=N	RORA act 50
CCOC(=O)CSC1=C(C#N)C(c2ccc(Cl)cc2)CC(=O)N1 (centres undefined)	none
c1ccc(/N=C2\N=C(Nc3ccccn3)c3ccccc32)nc1	Jurkat viability 50
CCOc1ccc(N(CC(=O)NC2CCCC2)C(=O)CCCC(=O)Nc2ccccn2)cc1	none (no result: SF-1 act, RORA act, Jurkat viability, HEK293 NFkB inh)
Cc1nn(CC(O)Cn2cnc3c2c(=O)n(C)c(=O)n3C)c(C)c1Br (centres undefined)	none
CCOC(=O)NC(=O)CSc1nc(C)cc(C)c1C#N	none
CCCCOc1ccc(-c2nnn(CC(=O)NCc3ccco3)n2)cc1	RORA act 197.6
FC(F)(F)c1cc(-c2ccccc2)nc(N2CCCCCC2)n1	none
CCOC(=O)c1[nH]c(C)c(C(=O)c2cc(F)ccc2F)c1C	Jurkat viability 88.4, HEK293 NFkB inh 42.3
c1ccc(-n2nc3c(ccc4cnnc43)[nH]2)cc1	RORA act 54.7
Cc1ccc(-n2ncc3c(=O)n(CC#N)cnc32)cc1C	none
C=CCOn1c(=O)c(-c2cc3ccccc3o2)[n+]([O-])c2ccccc21	SF-1 act 77.4 (no result: Jurkat viability, HEK293 NFkB inh)
O=C(Nc1ccc(Br)c(Cl)c1)c1ccco1	SF-1 act 91.6, RORA act 76.0
COc1cc(CSc2nnnn2-c2ccc(C)cc2)cc(OC)c1OC	Jurkat viability 89, HEK293 NFkB inh 44
CC(C)(C)C(=O)Nc1ncc(C(F)(F)F)cc1Cl	none
CC1CN(S(=O)(=O)c2ccccc2)CC(C)O1 (centres undefined)	none
COc1ccc(-c2nc(SC)n(C(=O)c3ccco3)n2)cc1	SF-1 act 58
O=C(COc1ccccc1Cl)Nc1ccc(Cl)cn1	SF-1 act 74.5, RORA act 62.0
Cc1cc(-n2c(C)cc(C(=O)CSc3ncnc4ccccc34)c2C)no1	HEK293 NFkB inh 40 (no result: Jurkat viability)
CC(=O)Nc1ccc(NC(=O)CSC2=NCCS2)cc1	none
COc1cc(CN2CCN(C(=O)CC(C)C)CC2)cc(OC)c1O	none
COc1cc(C(c2sc3nc(C)nn3c2O)N2CC(C)CC(C)C2)cc(OC)c1OC (centres undefined)	none
Cc1cccc(C2Nc3ccccc3C(=O)N2c2ccccc2)n1 (centres undefined)	none
CC(C)C(=O)Nc1ccc(NC(=O)c2ccccc2Cl)nc1	RORA act 61.6
Cc1nn(-c2ccccc2)c2sc(C(=O)O)cc12	none (no result: Jurkat viability)
O=C(CCCC(=O)N1CCc2ccccc21)N1CCc2ccccc21	none
c1ccc(-n2ncc3c(NCc4cccnc4)ncnc32)cc1	RORA act 51.5
CNc1sc(C(=O)c2ccccc2F)c(N)c1-c1nc2ccccc2s1	MT1-MMP txn act 2.1 (no result: SF-1 act, RORA act, Jurkat viability, HEK293 NFkB inh)
c1ccc(-n2cnnc2SCc2nc3ccccc3s2)cc1	SF-1 act 58
Cc1sc(NC(=O)c2ccc(Cl)s2)c(C(N)=O)c1C	SF-1 act 100.9, RORA act 65.5, MT1-MMP txn act 2.2
Cn1c(NC(=O)c2cccc(Cn3cc(Cl)cn3)c2)nc2ccccc21	none
COc1ccc(CC(=O)Nc2cccc(-c3nnc(-c4ccc(C)cc4)o3)c2)cc1OC	none
Cc1cc(=O)[nH]c2c1c(C)nn2C1CCOC(C)(C)C1 (centres undefined)	none (no result: SF-1 act, RORA act, Jurkat viability, HEK293 NFkB inh)
O=C(Nc1ccc(-c2nnc(-c3ccccc3)o2)cc1)C(F)(F)F	none
CCOC(=O)N1CCN(S(=O)(=O)c2ccc3c(c2)OCC(=O)N3)CC1	none
COc1ccc(C(=O)CSc2nnc(COc3ccc(C#N)cc3)n2-c2ccccc2)cc1	none
CCOC(=O)N1CCN(C(=O)c2ccccc2CCc2ccccc2)CC1	none
CCN(CC)c1ccc(-c2nc3cnccc3n2C)cc1	RORA act 67
COc1c(C)cccc1C(=O)NC(=S)Nc1ccc2c(c1)Cc1ccccc1-2	none (no result: SF-1 act, RORA act, Jurkat viability, HEK293 NFkB inh)
Cc1cc(C)n(-c2ccc(C(=O)Nc3sccc3C(N)=O)cc2)n1	SF-1 act 61.8
Cc1cc(C(=O)CNCc2ccco2)c(C)n1-c1ccc(F)cc1	SF-1 act 52.9, RORA act 69.7
CCN(CC)S(=O)(=O)c1cc(C(=O)Nc2ccc(Cl)cn2)ccc1C	SF-1 act 61.3
Cc1csc(NC(=O)CSc2nnc(C)s2)n1	none
Cc1ccc2c(CC(=O)Nc3sccc3C(N)=O)coc2c1	SF-1 act 86.8
c1ccc(CSc2nnc(-c3c[nH]c4ccccc34)o2)cc1	RORA act 79.6
